Experiments:
P388 [1] = assay: Percentage increase in life span of murine leukemia P388 resistant to 5-FU, at a dose 108 mg/kg; type: functional; details: Mus musculus
How it was run: (§1)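 P-388 model in male BDF₁ mice, six per group, average weight 23 g: 1×10^6 cells ip on day 0, then compound in 0.9% saline ip daily ×5 from 24 h. Mice were observed up to 60 days. % ILS = (T/C − 1) × 100, using median survival of treated mice versus saline-treated controls.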

P388 [2] = assay: Percentage increase in life span of murine leukemia P388 resistant to 5-FU, at a dose 180 mg/kg; type: functional; details: Mus musculus; how it was run: as §1
P388 [3] = assay: Percentage increase in life span of murine leukemia P388 sensitive to 5-FU at dose 108 mg/kg; type: functional; details: Mus musculus; how it was run: as §1
P388 [4] = assay: Percentage increase in life span of murine leukemia P388 sensitive to 5-FU at dose 180 mg/kg; type: functional; details: Mus musculus; how it was run: as §1
P388 [5] = assay: Average percentage weight change on day 6 in murine leukemia P388 resistant to 5-FU at dose 108 mg/kg; type: functional, Mus musculus
How it was run: (§2)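 Male BDF₁ mice, six per group, average weight 23 g, were inoculated ip on day 0 with 1×10^6 P-388 leukemia cells, either 5-FU-sensitive or 5-FU-resistant. Compound in 0.9% saline was given ip once daily for 5 consecutive days, starting 24 h after tumor transplantation. Saline-treated animals served as controls.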

P388 [6] = assay: Average percentage weight change on day 6 in murine leukemia P388 resistant to 5-FU at dose 300 mg/Kg; type: functional, Mus musculus; how it was run: as §2
P388 [7] = assay: Percentage increase in life span of murine leukemia P388 sensitive to 5-FU at dose 300 mg/kg; type: functional; details: Mus musculus; how it was run: as §1
P388 [8] = assay: Percentage increase in life span of murine leukemia P388 sensitive to 5-FU at dose 500 mg/kg; type: functional; details: Mus musculus; how it was run: as §1
P388 [9] = assay: Average percentage weight change on day 6 in murine leukemia P388 sensitive to 5-FU at a dose 108 mg/kg; type: functional, Mus musculus; how it was run: as §2
P388 [10] = assay: Average percentage weight change on day 6 in murine leukemia P388 sensitive to 5-FU at a dose 180 mg/kg; type: functional, Mus musculus; how it was run: as §2
P388 [11] = assay: Average percentage weight change on day 6 in murine leukemia P388 sensitive to 5-FU at dose 300 mg/kg; type: functional, Mus musculus; how it was run: as §2
P388 [12] = assay: Average percentage weight change on day 6 in murine leukemia P388 sensitive to 5-FU at dose 500 mg/kg; type: functional, Mus musculus; how it was run: as §2
P388 [13] = assay: Median survival time (MST) of murine leukemia P388 (1*10e 6 cells) sensitive to 5-FU in mice, dose of 300 mg/kg(ip); type: functional, Mus musculus
How it was run: (§3)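 Male BDF₁ mice, six per group, average weight 23 g, were inoculated ip with 1×10^6 P-388 cells on day 0. Compound in 0.9% saline was given ip daily for 5 days from 24 h post-implant. Mice were followed for 60 days or until death, and median survival time was recorded. Saline-treated controls numbered 20 mice.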

P388 [14] = assay: Median survival time (MST) of murine leukemia P388 (1*10e 6 cells) sensitive to 5-FU in mice, dose of 500 mg/kg(ip); type: functional, Mus musculus; how it was run: as §3
P388 [15] = assay: Median survival time (MST) of murine leukemia P388 (1*10e 6 cells) resistant to 5-FU in mice, dose of 108 mg/kg(ip); type: functional, Mus musculus; how it was run: as §3
P388 [16] = assay: Median survival time (MST) of murine leukemia P388 (1*10e 6 cells) resistant to 5-FU in mice, dose of 180 mg/kg(ip); type: functional, Mus musculus; how it was run: as §3
P388 [17] = assay: Median survival time (MST) of murine leukemia P388 (1*10e 6 cells) sensitive to 5-FU in mice at dose of 108 mg/kg(ip); type: functional, Mus musculus; how it was run: as §3
P388 [18] = assay: Median survival time (MST) of murine leukemia P388 (1*10e 6 cells) sensitive to 5-FU in mice at dose of 180 mg/kg(ip); type: functional, Mus musculus; how it was run: as §3
P388 [19] = assay: Average percentage weight change on day 6 in murine leukemia P388 resistant to 5-FU at dose 180 mg/kg; type: functional, Mus musculus; how it was run: as §2
P388 [20] = assay: Median survival time (MST) of murine leukemia P388 (1*10e 6 cells) resistant to 5-FU in mice, dose of 300 mg/kg(ip); type: functional, Mus musculus; how it was run: as §3
P388 [21] = assay: Percentage increase in life span of murine leukemia P388 resistant to 5-FU, at a dose 300 mg/kg; type: functional; details: Mus musculus; how it was run: as §1
P388 [22] = assay: Percentage increase in life span of murine leukemia P388 resistant to 5-FU at dose 108 mg/kg; type: functional; details: Mus musculus; how it was run: as §1
P388 [23] = assay: Percentage increase in life span of murine leukemia P388 resistant to 5-FU at dose 180 mg/kg; type: functional; details: Mus musculus; how it was run: as §1
P388 [24] = assay: Percentage increase in life span of murine leukemia P388 resistant to 5-FU at dose 500 mg/kg; type: functional; details: Mus musculus; how it was run: as §1
P388 [25] = assay: Percentage increase in life span of murine leukemia P388 sensitive to 5-FU, at dose 108 mg/kg; type: functional; details: Mus musculus; how it was run: as §1
P388 [26] = assay: Percentage increase in life span of murine leukemia P388 sensitive to 5-FU, at dose 180 mg/kg; type: functional; details: Mus musculus; how it was run: as §1
P388 [27] = assay: Percentage increase in life span of murine leukemia P388 sensitive to 5-FU, at dose 300 mg/kg; type: functional; details: Mus musculus; how it was run: as §1
P388 [28] = assay: Average percentage weight change on day 6 in murine leukemia P388 resistant to 5-FU at dose 500 mg/kg; type: functional, Mus musculus; how it was run: as §2
P388 [29] = assay: Average percentage weight change on day 6 in murine leukemia P388 sensitive to 5-FU at dose 108 mg/kg; type: functional, Mus musculus; how it was run: as §2
P388 [30] = assay: Average percentage weight change on day 6 in murine leukemia P388 sensitive to 5-FU at dose 180 mg/kg; type: functional, Mus musculus; how it was run: as §2
P388 [31] = assay: Median survival time (MST) of murine leukemia P388 (1*10e 6 cells) resistant to 5-FU in mice at dose of 108 mg/kg(ip); type: functional, Mus musculus; how it was run: as §3
P388 [32] = assay: Median survival time (MST) of murine leukemia P388 (1*10e 6 cells) resistant to 5-FU in mice at dose of 180 mg/kg(ip); type: functional, Mus musculus; how it was run: as §3
P388 [33] = assay: Median survival time (MST) of murine leukemia P388 (1*10e 6 cells) resistant to 5-FU in mice at dose of 300 mg/kg(ip); type: functional, Mus musculus; how it was run: as §3
P388 [34] = assay: Median survival time (MST) of murine leukemia P388 (1*10e 6 cells) sensitive to 5-FU in mice at dose of 500 mg/kg(ip); type: functional, Mus musculus; how it was run: as §3
P388 [35] = assay: Median survival time (MST) of murine leukemia P388 (1*10e 6 cells) resistant to 5-FU in mice at dose of 500 mg/kg(ip); type: functional, Mus musculus; how it was run: as §3
P388 [36] = assay: Median survival time (MST) of murine leukemia P388 (1*10e 6 cells) sensitive to 5-FU in mice at dose of 300 mg/kg(ip); type: functional, Mus musculus; how it was run: as §3

O=c1[nH]c(=O)n([C@H]2C[C@H](O)[C@@H](COP3(=O)NCCCO3)O2)cc1F (some centres undefined)
ILS at 108 mg/kg (P388 [1]): 0% | ILS at 180 mg/kg (P388 [2]): 0% | ILS at 108 mg/kg (P388 [3]): 33% | ILS at 180 mg/kg (P388 [4]): 44% | Weight change (P388 [5]): -3.4% | Weight change (P388 [6]): -5% | ILS at 300 mg/kg (P388 [7]): 55% | ILS at 500 mg/kg (P388 [8]): 89% | Weight change (P388 [9]): -6.6% | Weight change (P388 [10]): -13.9% | Weight change (P388 [11]): -15.7% | Weight change (P388 [12]): -17.9% | MST (P388 [13]): 14 days | MST (P388 [14]): 17 days | MST (P388 [15]): 10 days | MST (P388 [16]): 10 days | MST (P388 [17]): 12 days | MST (P388 [18]): 13 days | Weight change (P388 [19]): -3.7% | MST (P388 [20]): 9 days

O=c1[nH]c(=O)n([C@H]2C[C@H](O)[C@@H](COP3(=O)OCCCO3)O2)cc1F
ILS at 300 mg/kg (P388 [21]): 0% | ILS at 108 mg/kg (P388 [22]): 0% | ILS at 180 mg/kg (P388 [23]): 0% | ILS at 500 mg/kg (P388 [24]): 0% | ILS at 108 mg/kg (P388 [25]): 11% | ILS at 180 mg/kg (P388 [26]): 11% | ILS at 300 mg/kg (P388 [27]): 22% | Weight change (P388 [5]): 6.3% | Weight change (P388 [6]): 1.2% | Weight change (P388 [28]): 0.6% | ILS at 500 mg/kg (P388 [8]): 33% | Weight change (P388 [29]): 1.7% | Weight change (P388 [30]): 0% | Weight change (P388 [11]): -8.8% | Weight change (P388 [12]): -12.4% | MST (P388 [31]): 10 days | MST (P388 [32]): 10 days | MST (P388 [33]): 10 days | MST (P388 [34]): 12 days | MST (P388 [35]): 10 days | MST (P388 [17]): 10 days | MST (P388 [18]): 10 days | MST (P388 [36]): 11 days | Weight change (P388 [19]): 4.1%
